Data reported in ChEMBL document CHEMBL4354843, “Structure-Based Design of a Potent and Selective Covalent Inhibitor for SRC Kinase That Targets a P-Loop Cysteine” (J Med Chem, 2020).

Key:
[1] = molecular target: Tyrosine-protein kinase JAK2 (Homo sapiens) (UniProt O60674); assay: Binding affinity to wild-type human partial length JAK2 JH1 catalytic domain (A829 to G1132 residues) expressed in mammalian expression system assessed as residual binding level at 1 uM by Kinomescan method relative to control
Sequence of Tyrosine-protein kinase JAK2 (Homo sapiens) (O60674 whole entry, the tested form may be a part): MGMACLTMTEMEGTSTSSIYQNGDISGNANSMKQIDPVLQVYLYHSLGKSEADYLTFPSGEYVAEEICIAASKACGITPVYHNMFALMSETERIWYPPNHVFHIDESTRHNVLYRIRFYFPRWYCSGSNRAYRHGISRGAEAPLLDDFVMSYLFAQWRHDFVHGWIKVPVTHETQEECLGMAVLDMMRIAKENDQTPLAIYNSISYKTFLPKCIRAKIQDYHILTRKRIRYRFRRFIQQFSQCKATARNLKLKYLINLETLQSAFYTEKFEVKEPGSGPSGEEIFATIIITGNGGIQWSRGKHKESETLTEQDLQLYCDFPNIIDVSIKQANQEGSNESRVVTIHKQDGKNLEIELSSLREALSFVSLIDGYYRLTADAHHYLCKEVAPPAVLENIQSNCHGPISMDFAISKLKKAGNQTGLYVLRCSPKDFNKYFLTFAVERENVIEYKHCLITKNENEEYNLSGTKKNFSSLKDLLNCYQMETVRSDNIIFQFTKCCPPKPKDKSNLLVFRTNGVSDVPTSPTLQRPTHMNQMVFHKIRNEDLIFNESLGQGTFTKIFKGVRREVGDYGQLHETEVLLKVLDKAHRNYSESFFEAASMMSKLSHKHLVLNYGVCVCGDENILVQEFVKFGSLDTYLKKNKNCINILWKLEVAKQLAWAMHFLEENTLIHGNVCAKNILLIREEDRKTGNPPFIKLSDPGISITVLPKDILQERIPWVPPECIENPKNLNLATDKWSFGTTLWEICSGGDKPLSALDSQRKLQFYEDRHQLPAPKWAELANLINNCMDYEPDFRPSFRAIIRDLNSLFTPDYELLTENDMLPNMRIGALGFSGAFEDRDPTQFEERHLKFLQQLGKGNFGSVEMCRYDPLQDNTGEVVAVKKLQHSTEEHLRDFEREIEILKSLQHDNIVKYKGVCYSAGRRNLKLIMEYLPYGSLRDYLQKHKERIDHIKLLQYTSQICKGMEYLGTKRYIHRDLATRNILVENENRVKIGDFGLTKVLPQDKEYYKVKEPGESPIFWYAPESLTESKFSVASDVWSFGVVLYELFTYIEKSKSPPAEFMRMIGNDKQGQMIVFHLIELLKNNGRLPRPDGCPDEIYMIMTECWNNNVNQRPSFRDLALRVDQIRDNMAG
Procedure, shortened: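 Active-site-directed competition binding panel of 468 kinases (KinomeScan), compound at 1 μM. The read-out is kinase remaining bound, given as a percentage of the DMSO control. […]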

[2] = molecular target: SNF-related serine/threonine-protein kinase (Homo sapiens) (UniProt Q9NRH2); assay: Binding affinity to wild-type human partial length SNRK (M1 to E339 residues) expressed in mammalian expression system assessed as residual binding level at 1 uM by Kinomescan method relative to control
Sequence of SNF-related serine/threonine-protein kinase (Homo sapiens) (Q9NRH2 whole entry, the tested form may be a part): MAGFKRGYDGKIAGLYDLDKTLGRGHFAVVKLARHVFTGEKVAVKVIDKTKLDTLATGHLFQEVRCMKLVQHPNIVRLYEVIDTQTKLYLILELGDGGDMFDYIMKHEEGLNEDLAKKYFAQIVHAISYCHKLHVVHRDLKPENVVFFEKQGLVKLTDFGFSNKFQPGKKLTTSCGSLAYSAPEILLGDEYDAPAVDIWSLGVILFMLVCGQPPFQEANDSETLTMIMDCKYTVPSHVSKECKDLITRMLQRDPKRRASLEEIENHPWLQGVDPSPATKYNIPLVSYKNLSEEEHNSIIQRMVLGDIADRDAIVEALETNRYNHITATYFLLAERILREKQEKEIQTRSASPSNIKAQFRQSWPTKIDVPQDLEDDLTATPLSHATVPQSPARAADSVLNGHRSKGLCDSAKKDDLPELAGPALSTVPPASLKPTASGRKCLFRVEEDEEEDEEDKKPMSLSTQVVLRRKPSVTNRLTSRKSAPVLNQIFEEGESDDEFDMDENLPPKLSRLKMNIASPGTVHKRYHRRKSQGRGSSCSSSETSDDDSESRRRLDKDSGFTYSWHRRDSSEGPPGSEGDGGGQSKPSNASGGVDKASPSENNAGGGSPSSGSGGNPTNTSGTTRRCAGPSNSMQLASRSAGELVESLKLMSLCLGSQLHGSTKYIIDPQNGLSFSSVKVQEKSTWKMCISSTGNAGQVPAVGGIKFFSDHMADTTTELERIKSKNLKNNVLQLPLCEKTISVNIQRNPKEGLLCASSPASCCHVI

## C=CC(=O)Nc1ccccc1Nc1nc(Nc2ccc(N3CCN(C)CC3)cc2)ncc1C(=O)Nc1c(C)cccc1Cl
[1]
  Activity: 90%
[2]
  Activity: 100%
